For orientation: EC50 means the midpoint of the concentration-response curve. One may read the EC90 as the concentration at which the effect reaches the 90% level. As usually defined, the CC50 is the concentration that lowers cell viability or growth by half.

Data on two compounds can be found in ChEMBL document CHEMBL4038313, “Expanding the Antiviral Spectrum of 3-Fluoro-2-(phosphonomethoxy)propyl Acyclic Nucleoside Phosphonates: Diamyl Aspartate Amidate Prodrugs” (J Med Chem, 2017).

Data set [1] can be described thus: Selectivity index, ratio of CC50 for HepG2.2.15 cells to EC50 for HBV ayw1 infected in human HepG2(2.2.15) cells assessed as reduction in viral replication by measuring extracellular viral DNA copy. The essentials:
(§1)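 HepG2.2.15 cells (two copies of HBV ayw1 genome), 1.5 × 10^4/well in DMEM with 2% FBS and 380 μg/mL G418. After 16–24 h, compound added in triplicate, medium with compound renewed at day 3. Supernatant collected at day 6, Pronase-treated, and extracellular HBV DNA measured by TaqMan qPCR (precore/core) against an HBV DNA standard curve. EC50/EC90 derived; CC50 by MTS uptake.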

In data set [2] the test system is Hepatitis B virus. Description: Antiviral activity against HBV ayw1 infected in human HepG2(2.2.15) cells assessed as reduction in viral replication by measuring intracellular viral DNA copy number after 6 days byr by real-time qPCR assay. The data set is classed as functional, cell-based. Conditions: ayw1, HepG2 2.2.15, 144 h. The essentials:
(§2)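 Run as the HepG2.2.15 6-day assay (triplicate compound, medium with compound renewed at day 3). At the end, total intracellular DNA was isolated from the cells and HBV DNA copy number measured by TaqMan qPCR. EC50/EC90 derived; SI is CC50/EC50.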

Data set [3] relates to Hepatitis B virus. The data set is described as follows: Antiviral activity against HBV ayw1 infected in human HepG2(2.2.15) cells assessed as reduction in viral replication by measuring extracellular viral DNA copy number after 6 days by real-time qPCR method. The data set is classed as functional, cell-based. Conditions: ayw1, HepG2 2.2.15, 144 h. The essentials: as §1

The nature of data set [4]: Cytotoxicity against human HepG2.2.15 cells assessed as cell viability by tetrazolium dye uptake assay. The data set is classed as cell-based, HepG2 2.2.15. The essentials:
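HepG2.2.15 cells (two integrated copies of HBV ayw1 genome) were seeded at 1.5 × 10^4 cells/well in DMEM with 2% FBS, 380 μg/mL G418, glutamine, antibiotics and nonessential amino acids. After 16−24 h, medium with various compound concentrations was added in triplicate and renewed on day 3. After 6 days of treatment, viability was read by MTS uptake and CC50 was calculated.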

The nature of data set [5]: Selectivity index, ratio of CC50 for HepG2.2.15 cells to EC50 for HBV ayw1 infected in human HepG2(2.2.15) cells assessed as reduction in viral replication by measuring intracellular viral DNA copy. The method in brief:
as §2

As to `C=C1[C@H](CO)[C@@H](O)C[C@@H]1n1cnc2c(=O)[nH]c(N)nc21.O` [ENTECAVIR], the “Ratio CC50/EC50” value was greater than 2381 in data set [1] and greater than 2857 in data set [5]. In addition, the EC50 in the data set with Hepatitis B virus [2] is 0.35 nM; in the data set on Hepatitis B virus [3] it was less than 10 nM. In addition, the EC90 in the data set with Hepatitis B virus [2] and in the data set with Hepatitis B virus [3] was greater than 1000 nM each time. In addition, in data set [4], the CC50 was greater than 1000 nM.

As to `Nc1ccn([C@@H]2CS[C@H](CO)O2)c(=O)n1` [LAMIVUDINE], the “Ratio CC50/EC50” value in data set [1] was greater than 105; in data set [5], greater than 225. Besides, the EC50 was determined as 8.87 nM in the data set with Hepatitis B virus [2] and 20 nM with Hepatitis B virus [3]. The EC90 with Hepatitis B virus [2] and with Hepatitis B virus [3] was greater than 2000 nM throughout. Besides, the CC50 in data set [4] was greater than 2000 nM.
